Reference: ChEMBL document CHEMBL3864135, “Synthesis and pharmacological evaluation of functionalized isoindolinones on GABA-activated chloride currents in rat cerebellum granule cells in culture” (Bioorg Med Chem Lett, 2016)

Experiments:
[1] = Solubility of the compound in ethanol; format: physicochemical
[2] = Solubility of the compound in DMSO; format: physicochemical
[3] = Solubility of the compound in water; format: physicochemical; conditions: buffer
[4] = Solubility of the compound in phosphate buffer at pH 3.2; format: physicochemical
[5] = target: T1, Gamma-aminobutyric acid receptor subunit alpha-1/beta-2/beta-3/gamma-2 (Rattus norvegicus) (UniProt P18508+P62813+P63079+P63138); test: Inverse agonist activity at GABA alpha1beta2beta3gamma2 receptor Bzd binding site in Sprague-Dawley rat cerebellar granule cells assessed as decrease in GABA-activated chloride currents at 1 uM by whole-cell patch clamp technique relative to control
Outline: (§1)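 Whole-cell patch clamp on cultured rat cerebellar granule cells. Peak, rapidly desensitizing chloride current evoked by 10 μM GABA, recorded with and without test compound. Compounds applied at 1 μM, or at 0.47 μM where solubility limited. Change expressed as percent of the current with GABA alone (E %), mean ± SEM. Student's t-test against GABA alone.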

[6] = target: T1, Gamma-aminobutyric acid receptor subunit alpha-1/beta-2/beta-3/gamma-2 (Rattus norvegicus); test: Agonist activity at GABA alpha1beta2beta3gamma2 receptor Bzd binding site in Sprague-Dawley rat cerebellar granule cells assessed as increase in GABA-activated chloride currents at 1 uM by whole-cell patch clamp technique relative to control; outline: as §1
[7] = target: T1, Gamma-aminobutyric acid receptor subunit alpha-1/beta-2/beta-3/gamma-2 (Rattus norvegicus); test: Inverse agonist activity at GABA alpha1beta2beta3gamma2 receptor Bzd binding site in Sprague-Dawley rat cerebellar granule cells assessed as decrease in GABA-activated chloride currents at 0.47 uM by whole-cell patch clamp technique relative to control; outline: as §1
[8] = Drug metabolism assessed as decarboxylated metabolite formation; format: ADME

Structure (SMILES) | solubility [1] | solubility [2] | solubility [3] | solubility [4] | Efficacy [5] [%] | Efficacy [6] [%] | Efficacy [7] [%] | Drug metabolism [8] [%ID]
Cl.O=C(CC1c2ccccc2C(=O)N1c1ccc([N+](=O)[O-])cn1)N1CCN(c2ccccc2)CC1 (stereo not given) | Soluble | Soluble | Soluble | Soluble | 27 |  |  | 
Cc1ccc(N2CCN(C(=O)CC3c4ccccc4C(=O)N3c3ccc([N+](=O)[O-])cn3)CC2)cc1.Cl (stereo not given) | Soluble | Insoluble | Soluble | Soluble |  |  |  | 
CN1CCN(C(=O)CC2c3ccccc3C(=O)N2c2ccc(Cl)cn2)CC1.Cl (stereo not given) | Soluble | Soluble | Soluble | Soluble |  | 18 |  | 
CN1CCN(C(=O)CC2c3ccccc3C(=O)N2c2ccc(N)cn2)CC1.Cl (stereo not given) | Soluble | Insoluble | Soluble | Soluble |  |  | 23 | 
CN1CCN(C(=O)CC2c3ccccc3C(=O)N2c2ccc([N+](=O)[O-])cn2)CC1.Cl (stereo not given) | Soluble | Soluble | Soluble | Soluble |  | 34 |  | 
Cl.O=C(CC1c2ccccc2C(=O)N1c1ccc([N+](=O)[O-])cn1)N1CCN(c2ccc(F)cc2)CC1 (stereo not given) | Soluble | Soluble | Soluble | Soluble |  |  |  | 
CN1CCN(C(=O)CC2c3ccccc3C(=O)N2c2ccccn2)CC1.Cl (stereo not given) | Soluble | Soluble | Soluble | Soluble |  | 20 |  | 
CN1CCN(C(=O)CC2c3ccccc3C(=O)N2c2ccc(Br)cn2)CC1.Cl (stereo not given) | Soluble | Soluble | Soluble | Soluble |  | 26 |  | 
Cl.O=C(CC1c2ccccc2C(=O)N1c1ccc([N+](=O)[O-])cn1)N1CCN(c2ccc(Cl)cc2)CC1 (stereo not given) | Soluble | Soluble | Soluble | Soluble | 36 |  |  | 
CN1CCN(C(=O)OC2c3nccnc3C(=O)N2c2ccc(Cl)cn2)CC1 (stereo not given) [ZOPICLONE] |  |  |  |  |  | 58 |  | 50
Cc1ccc(N2C(=O)c3ccccc3C2CC(=O)N2CCN(C)CC2)nc1.Cl (stereo not given) | Soluble | Soluble | Soluble | Soluble |  | 21 |  | 
COc1ccc(N2CCN(C(=O)CC3c4ccccc4C(=O)N3c3ccc([N+](=O)[O-])cn3)CC2)cc1.Cl (stereo not given) | Soluble | Soluble | Soluble | Soluble | 21 |  |  | 
